Test results taken from ChEMBL document CHEMBL1142625, “Antifungal substances against pathogenic fungi, talaroconvolutins, from talaromyces convolutus” (J Nat Prod, 2000).
The source made the active and inactive calls. The calls are words filed in the database; no cut-off is given here.

How the values were obtained:
Aspergillus fumigatus [1] = assay: Antifungal activity against Aspergillus fumigatus Fresenius 167 assessed as diameter of inhibition zone at 100 ug/disk after 48 to 72 hrs by paper disk assay; format: functional; settings: for zone of inhibition at 100 µg/disc: Aspergillus fumigatus, read-out: IZ
Procedure, shortened: (§1)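 Compound was absorbed onto 8 mm paper disks and the disks were placed on assay plates seeded with the test fungus. Plates contained Sabouraud's glucose broth agar and were incubated at 25 °C. After 48–72 h, the diameter of the inhibition zone was recorded in mm.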

Aspergillus fumigatus [2] = assay: Antifungal activity against Aspergillus fumigatus Fresenius 167 assessed as diameter of inhibition zone at 20 ug/disk after 48 to 72 hrs by paper disk assay; format: functional; settings: for zone of inhibition at 20 µg/disc: Aspergillus fumigatus, read-out: IZ; procedure, shortened: as §1
Aspergillus fumigatus [3] = assay: Antifungal activity against Aspergillus fumigatus Fresenius 167 assessed as diameter of inhibition zone at 5 ug/disk after 48 to 72 hrs by paper disk assay; format: functional; settings: for zone of inhibition at 5 µg/disc: Aspergillus fumigatus, read-out: IZ; procedure, shortened: as §1
Aspergillus fumigatus [4] = assay: Antifungal activity against Aspergillus fumigatus Fresenius 167 assessed as diameter of inhibition zone at 1 ug/disk after 48 to 72 hrs by paper disk assay; format: functional; settings: for zone of inhibition at 1 µg/disc: read-out: IZ; procedure, shortened: as §1
Aspergillus niger [5] = assay: Antifungal activity against Aspergillus niger Van Tieghem H7160B assessed as diameter of inhibition zone at 100 ug/disk after 48 to 72 hrs by paper disk assay; format: functional; settings: for zone of inhibition at 100 µg/disc: Aspergillus niger, Van Tieghem, read-out: IZ; procedure, shortened: as §1
Aspergillus niger [6] = assay: Antifungal activity against Aspergillus niger Van Tieghem H7160B assessed as diameter of inhibition zone at 20 ug/disk after 48 to 72 hrs by paper disk assay; format: functional; settings: for zone of inhibition at 20 µg/disc: Aspergillus niger, Van Tieghem, read-out: IZ; procedure, shortened: as §1
Aspergillus niger [7] = assay: Antifungal activity against Aspergillus niger Van Tieghem H7160B assessed as diameter of inhibition zone at 5 ug/disk after 48 to 72 hrs by paper disk assay; format: functional; settings: for zone of inhibition at 5 µg/disc: Aspergillus niger, Van Tieghem, read-out: IZ; procedure, shortened: as §1
Aspergillus niger [8] = assay: Antifungal activity against Aspergillus niger Van Tieghem H7160B assessed as diameter of inhibition zone at 1 ug/disk after 48 to 72 hrs by paper disk assay; format: functional; procedure, shortened: as §1
Candida albicans [9] = assay: Antifungal activity against Candida albicans 7N assessed as diameter of inhibition zone at 100 ug/disk after 48 to 72 hrs by paper disk assay; format: functional; settings: for zone of inhibition at 100 µg/disc: Candida albicans, read-out: IZ; procedure, shortened: as §1
Candida albicans [10] = assay: Antifungal activity against Candida albicans 7N assessed as diameter of inhibition zone at 20 ug/disk after 48 to 72 hrs by paper disk assay; format: functional; settings: for zone of inhibition at 20 µg/disc: Candida albicans, read-out: IZ; procedure, shortened: as §1
Candida albicans [11] = assay: Antifungal activity against Candida albicans 7N assessed as diameter of inhibition zone at 5 ug/disk after 48 to 72 hrs by paper disk assay; format: functional; settings: for zone of inhibition at 5 µg/disc: Candida albicans, read-out: IZ; procedure, shortened: as §1
Candida albicans [12] = assay: Antifungal activity against Candida albicans 7N assessed as diameter of inhibition zone at 1 ug/disk after 48 to 72 hrs by paper disk assay; format: functional; settings: for zone of inhibition at 1 µg/disc: Candida albicans, read-out: IZ; procedure, shortened: as §1
Cryptococcus neoformans [13] = assay: Antifungal activity against Cryptococcus neoformans (Sanfelice) Vuillemin ATCC 90112 assessed as diameter of inhibition zone at 100 ug/disk after 48 to 72 hrs by paper disk assay; format: functional; procedure, shortened: as §1
Cryptococcus neoformans [14] = assay: Antifungal activity against Cryptococcus neoformans (Sanfelice) Vuillemin ATCC 90112 assessed as diameter of inhibition zone at 20 ug/disk after 48 to 72 hrs by paper disk assay; format: functional; procedure, shortened: as §1
Cryptococcus neoformans [15] = assay: Antifungal activity against Cryptococcus neoformans (Sanfelice) Vuillemin ATCC 90112 assessed as diameter of inhibition zone at 5 ug/disk after 48 to 72 hrs by paper disk assay; format: functional; procedure, shortened: as §1
Cryptococcus neoformans [16] = assay: Antifungal activity against Cryptococcus neoformans (Sanfelice) Vuillemin ATCC 90112 assessed as diameter of inhibition zone at 1 ug/disk after 48 to 72 hrs by paper disk assay; format: functional; procedure, shortened: as §1
Cryptococcus neoformans [17] = assay: Antifungal activity against Cryptococcus neoformans (Sanfelice) Vuillemin ATCC 90112 assessed as diameter of inhibition zone upto 100 ug/disk after 48 to 72 hrs by paper disk assay; format: functional, organism-based; procedure, shortened: as §1
Aspergillus fumigatus [18] = assay: Antifungal activity against Aspergillus fumigatus Fresenius 167 assessed as diameter of inhibition zone upto 100 ug/disk after 48 to 72 hrs by paper disk assay; format: functional, organism-based; procedure, shortened: as §1
Aspergillus niger [19] = assay: Antifungal activity against Aspergillus niger Van Tieghem H7160B assessed as diameter of inhibition zone upto 100 ug/disk after 48 to 72 hrs by paper disk assay; format: functional, organism-based; procedure, shortened: as §1
Candida albicans [20] = assay: Antifungal activity against Candida albicans 7N assessed as diameter of inhibition zone upto 100 ug/disk after 48 to 72 hrs by paper disk assay; format: functional, organism-based; procedure, shortened: as §1

Q: With `CCOC1C(C(=O)[C@H]2[C@@H](/C(C)=C/C(C)CC)C(C)=C[C@@]3(C)C[C@@H](C)CC[C@H]23)C(=O)NC1(O)Cc1ccc(O)cc1` (some centres undefined) [TALAROCONVOLUTIN C] as the compound, how does the zone of inhibition at 100 µg/disc (Aspergillus fumigatus [1]) read?
A: 11 mm

Q: And the zone of inhibition at 20 µg/disc (Aspergillus fumigatus [2])?
A: 11 mm

Q: And the Activity (Aspergillus fumigatus [3])?
A: inactive

Q: What about the Activity (Aspergillus fumigatus [4]) of the same compound?
A: inactive

Q: And the zone of inhibition at 100 µg/disc (Aspergillus niger [5])?
A: 11 mm

Q: What about the zone of inhibition at 20 µg/disc (Aspergillus niger [6]) of the same compound?
A: 10 mm

Q: And the Activity (Aspergillus niger [7])?
A: inactive

Q: What about the “inhibition zone (IZ)” value (Aspergillus niger [8]) of the same compound?
A: inactive

Q: What about the zone of inhibition at 100 µg/disc (Candida albicans [9]) of the same compound?
A: 11 mm

Q: And the zone of inhibition at 20 µg/disc (Candida albicans [10])?
A: 10 mm

Q: What about the Activity (Candida albicans [11]) of the same compound?
A: inactive

Q: What about the Activity (Candida albicans [12]) of the same compound?
A: inactive

Q: What about the Activity (Cryptococcus neoformans [13]) of the same compound?
A: inactive

Q: What about the Activity (Cryptococcus neoformans [14]) of the same compound?
A: inactive

Q: What about the Activity (Cryptococcus neoformans [15]) of the same compound?
A: inactive

Q: And the Activity (Cryptococcus neoformans [16])?
A: inactive

Q: What about the Activity (Cryptococcus neoformans [17]) of the same compound?
A: inactive

Q: Which Activity (Aspergillus fumigatus [18]) does the source give for `CCC(C)/C=C(\C)[C@H]1C(C)=C[C@@]2(C)C[C@@H](C)CC[C@@H]2[C@H]1C(=O)C1=C/C(=C/c2ccc(O)cc2)NC1=O` (some centres undefined) here?
A: inactive

Q: And the Activity (Aspergillus niger [19])?
A: inactive

Q: And the Activity (Candida albicans [20])?
A: inactive

Q: And the Activity (Cryptococcus neoformans [17])?
A: inactive

Q: With `CCC(C)/C=C(\C)[C@H]1C(C)=C[C@@]2(C)C[C@@H](C)CC[C@@H]2[C@H]1C(=O)C1=CC(O)(Cc2ccc(O)cc2)NC1=O` (stereo in doubt; 2) as the compound, how does the Activity (Aspergillus fumigatus [4]) read?
A: inactive

Q: What about the Activity (Aspergillus niger [8]) of the same compound?
A: inactive

Q: And the Activity (Cryptococcus neoformans [13])?
A: inactive

Q: And the Activity (Cryptococcus neoformans [14])?
A: inactive

Q: What about the Activity (Cryptococcus neoformans [15]) of the same compound?
A: inactive

Q: And the Activity (Cryptococcus neoformans [16])?
A: inactive

Q: And the Activity (Cryptococcus neoformans [17])?
A: inactive

Q: For `CCC(C)/C=C(\C)[C@H]1C(C)=C[C@@]2(C)C[C@@H](C)CC[C@@H]2[C@H]1C(=O)C1C(=O)NC2(Cc3ccc(O)cc3)OC(C)(C)OC12` (some centres undefined), which Activity (Aspergillus fumigatus [18]) is on record?
A: inactive

Q: What about the Activity (Aspergillus niger [19]) of the same compound?
A: inactive

Q: What about the Activity (Candida albicans [20]) of the same compound?
A: inactive

Q: And the Activity (Cryptococcus neoformans [17])?
A: inactive

Q: Which zone of inhibition at 100 µg/disc (Aspergillus fumigatus [1]) does the source give for `C[C@@H]1[C@H](O)[C@@H](C)/C=C/C=C/C=C/C=C/C=C/C=C/C=C/[C@H](O[C@@H]2O[C@H](C)[C@@H](O)[C@H](N)[C@@H]2O)C[C@@H]2O[C@](O)(C[C@@H](O)C[C@@H](O)[C@H](O)CC[C@@H](O)C[C@@H](O)CC(=O)O[C@H]1C)C[C@H](O)[C@H]2C(=O)O` [AMPHOTERICIN B] here?
A: 17 mm

Q: And the zone of inhibition at 20 µg/disc (Aspergillus fumigatus [2])?
A: 14 mm

Q: What about the zone of inhibition at 5 µg/disc (Aspergillus fumigatus [3]) of the same compound?
A: 12 mm

Q: And the zone of inhibition at 1 µg/disc (Aspergillus fumigatus [4])?
A: 10 mm

Q: And the zone of inhibition at 100 µg/disc (Aspergillus niger [5])?
A: 25 mm

Q: What about the zone of inhibition at 20 µg/disc (Aspergillus niger [6]) of the same compound?
A: 24 mm

Q: What about the zone of inhibition at 5 µg/disc (Aspergillus niger [7]) of the same compound?
A: 20 mm

Q: What about the zone of inhibition at 1 µg/disc (Aspergillus niger [8]; Aspergillus niger, Van Tieghem, read-out: IZ) of the same compound?
A: 16 mm

Q: And the zone of inhibition at 100 µg/disc (Candida albicans [9])?
A: 20 mm

Q: And the zone of inhibition at 20 µg/disc (Candida albicans [10])?
A: 20 mm

Q: And the zone of inhibition at 5 µg/disc (Candida albicans [11])?
A: 18 mm

Q: What about the zone of inhibition at 1 µg/disc (Candida albicans [12]) of the same compound?
A: 15 mm

Q: And the zone of inhibition at 100 µg/disc (Cryptococcus neoformans [13]; read-out: IZ)?
A: 19 mm

Q: And the zone of inhibition at 20 µg/disc (Cryptococcus neoformans [14]; read-out: IZ)?
A: 16 mm

Q: And the zone of inhibition at 5 µg/disc (Cryptococcus neoformans [15]; read-out: IZ)?
A: 13 mm

Q: What about the zone of inhibition at 1 µg/disc (Cryptococcus neoformans [16]; read-out: IZ) of the same compound?
A: 11 mm

Q: `CCC(C)/C=C(\C)[C@H]1C(C)=C[C@@]2(C)C[C@@H](C)CC[C@@H]2[C@H]1C(=O)C1=CC(O)(Cc2ccc(O)cc2)NC1=O` (stereo in doubt; 5) was tested. Which Activity (Cryptococcus neoformans [13]) did it give?
A: inactive

Q: And the Activity (Cryptococcus neoformans [14])?
A: inactive

Q: And the Activity (Cryptococcus neoformans [15])?
A: inactive

Q: And the Activity (Cryptococcus neoformans [16])?
A: inactive

Q: Which results are given for `CCC(C)/C=C(\C)[C@H]1C(C)=C[C@@]2(C)C[C@@H](C)CC[C@@H]2[C@H]1C(=O)C1=CC(O)(Cc2ccc(O)cc2)NC1=O` (stereo in doubt; 5) [TALAROCONVOLUTIN B]?
A: inhibition zone (IZ) (Aspergillus fumigatus [1]): 17 mm; inhibition zone (IZ) (Aspergillus fumigatus [2]): 15 mm; inhibition zone (IZ) (Aspergillus fumigatus [3]): 14 mm; zone of inhibition at 1 µg/disc (Aspergillus fumigatus [4]): 11 mm; inhibition zone (IZ) (Aspergillus niger [5]): 16 mm; inhibition zone (IZ) (Aspergillus niger [6]): 15 mm; inhibition zone (IZ) (Aspergillus niger [7]): 13 mm; Activity (Aspergillus niger [8]): 11 mm; inhibition zone (IZ) (Candida albicans [9]): 20 mm; inhibition zone (IZ) (Candida albicans [10]): 18 mm; inhibition zone (IZ) (Candida albicans [11]): 17 mm; inhibition zone (IZ) (Candida albicans [12]): 15 mm

Q: Which zone of inhibition at 100 µg/disc (Aspergillus fumigatus [1]) does the source give for `CCC(C)/C=C(\C)[C@H]1C(C)=C[C@@]2(C)C[C@@H](C)CC[C@@H]2[C@H]1C(=O)C1=CC(O)(Cc2ccc(O)cc2)NC1=O` (stereo in doubt; 2) [TALAROCONVOLUTIN B] here?
A: 12 mm

Q: What about the zone of inhibition at 20 µg/disc (Aspergillus fumigatus [2]) of the same compound?
A: 11 mm

Q: What about the zone of inhibition at 5 µg/disc (Aspergillus fumigatus [3]) of the same compound?
A: 10 mm

Q: What about the zone of inhibition at 100 µg/disc (Aspergillus niger [5]) of the same compound?
A: 11 mm

Q: And the zone of inhibition at 20 µg/disc (Aspergillus niger [6])?
A: 10 mm

Q: And the zone of inhibition at 5 µg/disc (Aspergillus niger [7])?
A: 9 mm

Q: What about the zone of inhibition at 100 µg/disc (Candida albicans [9]) of the same compound?
A: 15 mm

Q: What about the zone of inhibition at 20 µg/disc (Candida albicans [10]) of the same compound?
A: 14 mm

Q: What about the zone of inhibition at 5 µg/disc (Candida albicans [11]) of the same compound?
A: 13 mm

Q: And the zone of inhibition at 1 µg/disc (Candida albicans [12])?
A: 11 mm
